For data set [1], the target named is T1, Peroxisome proliferator-activated receptor alpha (Homo sapiens) (UniProt Q07869).
T1 sequence (whole entry): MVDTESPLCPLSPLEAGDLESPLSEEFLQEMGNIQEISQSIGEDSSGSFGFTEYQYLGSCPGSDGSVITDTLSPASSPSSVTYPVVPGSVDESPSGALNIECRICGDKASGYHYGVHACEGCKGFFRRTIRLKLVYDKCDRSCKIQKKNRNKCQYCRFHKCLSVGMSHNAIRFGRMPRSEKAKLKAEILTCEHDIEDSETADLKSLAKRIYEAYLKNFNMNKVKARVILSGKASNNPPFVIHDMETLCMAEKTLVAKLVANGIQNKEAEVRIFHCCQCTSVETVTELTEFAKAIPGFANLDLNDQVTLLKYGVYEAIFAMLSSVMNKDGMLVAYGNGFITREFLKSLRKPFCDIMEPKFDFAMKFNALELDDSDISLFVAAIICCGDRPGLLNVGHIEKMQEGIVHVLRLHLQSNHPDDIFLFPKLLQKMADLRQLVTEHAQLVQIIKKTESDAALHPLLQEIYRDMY
Kind of data set: Agonist activity at PPARalpha expressed in HEK293 cells by measuring Gal4 luciferase reporter activity relative to (S)-2- {2-[1-Ethyl-3-(4-trifluoromethoxyphenyl)ureido] indan-5-ylsulfanyl}-2- methylpropionic acid. In kind it is functional, cell-based. In a few lines: (§1)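 HEK293 cells grown in DMEM/F-12 with 10% FBS and glutamine, cotransfected with a PPARα ligand-binding domain-Gal4 chimera and a Gal4-luciferase reporter. Next day switched to 5% charcoal-treated FBS medium, replated after 6 h at 50 000 cells/well, and cultured overnight. Compound or vehicle (0.1% DMSO) added for 24 h at 37 °C. Luciferase read by Steady-Glo; percent efficacy given relative to a reference PPARα agonist.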

In data set [2] the target is T2, Peroxisome proliferator-activated receptor gamma (Homo sapiens, UniProt P37231).
T2 sequence (P37231 whole entry): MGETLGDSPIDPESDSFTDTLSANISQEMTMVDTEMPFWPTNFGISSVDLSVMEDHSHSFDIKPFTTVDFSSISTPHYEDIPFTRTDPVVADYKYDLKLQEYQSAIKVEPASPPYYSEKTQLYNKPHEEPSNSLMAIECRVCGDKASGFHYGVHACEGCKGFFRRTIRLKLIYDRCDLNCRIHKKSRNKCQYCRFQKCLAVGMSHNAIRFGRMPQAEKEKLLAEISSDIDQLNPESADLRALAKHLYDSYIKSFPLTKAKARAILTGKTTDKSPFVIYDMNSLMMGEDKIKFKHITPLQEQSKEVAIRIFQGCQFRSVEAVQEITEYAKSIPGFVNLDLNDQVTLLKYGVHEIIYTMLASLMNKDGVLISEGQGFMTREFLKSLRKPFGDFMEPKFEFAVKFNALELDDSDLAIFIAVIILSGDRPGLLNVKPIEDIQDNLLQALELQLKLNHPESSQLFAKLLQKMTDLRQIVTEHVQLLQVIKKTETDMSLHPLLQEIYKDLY
Put plainly: Agonist activity at PPARgamma expressed in HEK293 cells by measuring Gal4 luciferase reporter activity. In kind it is functional, cell-based.

In data set [3] the test system is Mus musculus. Kind of data set: Effect on lipid homeostasis in human apoA1 transgenic mouse assessed as decrease in triglyceride level at 3 mg/kg, po after 7 days. In kind it is functional. Set-up: scale not given: the % may be the effect or the level left. In a few lines:
(§2)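 Male human apoA1 transgenic mice were given 3 mg/kg orally as a 0.5% methylcellulose suspension for 7 days. Serum HDL-C, triglyceride and free fatty acids were sampled under fed conditions and measured on a COBAS Mira Plus analyzer. n = 8/group; one-way ANOVA with Dunnett's test vs vehicle control.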

Data set [4] relates to Mus musculus. Put plainly: Effect on lipid homeostasis in human apoA1 transgenic mouse assessed as decrease in free fatty acid levels at 3 mg/kg, po after 7 days. The class given is functional. Further details: scale not given: the % may be the effect or the level left. In a few lines:
as §2

Data set [5] concerns Rattus norvegicus. Put plainly: Increase in serum HDL-C levels in hypercholesterolemic Sprague-Dawley rat at 0.1 to 3 mg/kg/day, po after 8 days. The class given is functional, organism-based. In a few lines: (§3)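 Male Sprague-Dawley rats (275-325 g) were fed a high-cholesterol atherogenic diet for 6 days before and throughout treatment; lean controls got normal chow plus vehicle. Drug in 0.5% Methocel was given orally at 10 mL/kg once daily for 8 days. On day 9, retro-orbital blood was taken under CO2/O2 anesthesia and serum lipids measured on a COBAS analyzer. n = 8/group; one-way ANOVA with Dunnett's test.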

The target in data set [6] is Retinoic acid receptor (Homo sapiens) (UniProt P13631+P10826+P10276). Kind of data set: Effect on RAR. In kind it is protein assay.
A short description of data set [7]: Cmax in rat at 3 mg/kg, po. Set-up: dose 3 mg/kg, route oral. The note with it: in vivo. In kind it is ADME, organism-based. In a few lines: (§4)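 Heparinized orbital-sinus blood was collected; plasma was precipitated with acetonitrile plus internal standard and quantified by LC-MS-MS using calibration standards prepared in plasma.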
Data set [8] concerns the target Retinoid X receptor (Homo sapiens) (UniProt P28702+P48443+P19793). Put plainly: Effect on RXR. In kind it is protein assay.
The nature of data set [9]: Tmax in rat at 3 mg/kg, po. In kind it is ADME, organism-based. The note with it: in vivo. Further details: dose 3 mg/kg, route oral. In a few lines:
as §4

The nature of data set [10]: Bioavailability in rat at 3 mg/kg, po. The class given is ADME, organism-based. The note with it: in vivo. In a few lines: as §4
A short description of data set [11]: AUC in rat at 3 mg/kg. The class given is ADME, organism-based. Set-up: dose 3 mg/kg. The note with it: plasma.
For data set [12], the system named is Rattus norvegicus. Put plainly: Decrease in serum LDL-C levels in hypercholesterolemic Sprague-Dawley rat at 0.1 to 3 mg/kg/day, po after 8 days. The class given is functional, organism-based. In a few lines:
as §3

The test system of data set [13] is Mus musculus. Kind of data set: Effect on lipid homeostasis in human apoA1 transgenic mouse assessed as increase in HDL-C levels at 3 mg/kg, po after 7 days. The class given is functional. In a few lines: as §2
In data set [14] the test system is Mus musculus. Kind of data set: Effect on lipid homeostasis in C57BL/6J Lepob mouse assessed as decrease in serum triglyceride levels at 1 mg/kg, po after 11 days. The class given is functional. Further details: scale not given: the % may be the effect or the level left. In a few lines: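 Seven-week-old female ob/ob (C57BL/6J-Lepob) mice were dosed orally with a 0.5% methylcellulose suspension for 11 days. Serum TG, glucose and FFA were taken under fed conditions and measured on a COBAS Mira Plus analyzer, and liver was weighed. Mean ± SEM, n = 8; one-way ANOVA with Dunnett's test vs vehicle.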

The target in data set [15] is T3, Peroxisome proliferator-activated receptor alpha (Mus musculus, UniProt P23204).
T3 sequence (P23204 whole entry): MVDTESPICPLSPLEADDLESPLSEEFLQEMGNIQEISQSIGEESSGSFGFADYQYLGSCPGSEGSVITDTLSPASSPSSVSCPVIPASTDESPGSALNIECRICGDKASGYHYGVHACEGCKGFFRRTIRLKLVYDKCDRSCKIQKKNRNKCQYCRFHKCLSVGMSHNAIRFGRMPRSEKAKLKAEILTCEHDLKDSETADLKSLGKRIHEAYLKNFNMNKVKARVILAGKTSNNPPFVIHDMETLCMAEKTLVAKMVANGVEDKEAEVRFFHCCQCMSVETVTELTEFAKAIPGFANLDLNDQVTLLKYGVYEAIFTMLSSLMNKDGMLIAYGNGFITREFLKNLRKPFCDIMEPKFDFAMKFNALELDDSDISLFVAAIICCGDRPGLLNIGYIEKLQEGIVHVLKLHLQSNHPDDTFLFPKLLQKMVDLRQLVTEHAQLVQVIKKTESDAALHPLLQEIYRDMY
Put plainly: Efficacy on PPARalpha in mouse by HD assay.

The target of data set [16] is T4, Bile acid receptor (Homo sapiens) (UniProt Q96RI1).
T4 sequence (whole entry): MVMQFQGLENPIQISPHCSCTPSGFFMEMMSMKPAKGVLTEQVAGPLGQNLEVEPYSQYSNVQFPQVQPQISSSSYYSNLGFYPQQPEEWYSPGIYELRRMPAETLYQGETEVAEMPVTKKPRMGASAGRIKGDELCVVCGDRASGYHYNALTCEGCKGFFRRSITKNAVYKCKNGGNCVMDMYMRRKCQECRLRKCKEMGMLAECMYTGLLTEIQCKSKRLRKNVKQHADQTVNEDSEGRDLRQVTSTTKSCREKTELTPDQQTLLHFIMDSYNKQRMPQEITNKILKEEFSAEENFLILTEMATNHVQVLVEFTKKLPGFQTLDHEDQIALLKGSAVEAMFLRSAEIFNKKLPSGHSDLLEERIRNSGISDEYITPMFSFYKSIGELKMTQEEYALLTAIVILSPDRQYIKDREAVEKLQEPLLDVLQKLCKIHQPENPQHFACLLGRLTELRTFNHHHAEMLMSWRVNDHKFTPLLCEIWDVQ
Put plainly: Effect on FXR.

Data set [17] can be described thus: Half life in rat at 3 mg/kg. In kind it is ADME, organism-based. Further details: dose 3 mg/kg. The note with it: in vivo. In a few lines:
(§5)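 Rats given 3 mg/kg; IV formulation was a solution in 10% w/v Solutol in 5% dextrose in water (D5W). Blood was drawn by orbital sinus puncture into heparinized tubes. Plasma was protein-precipitated with acetonitrile containing internal standard, centrifuged at 5000g for 3 min and analysed by LC-MS-MS against plasma calibration standards.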

Data set [18] concerns the target Liver X receptor (Homo sapiens) (UniProt Q13133+P55055). Kind of data set: Effect on LXR. The class given is protein assay.
Data set [19] in a line: Clearance in rat at 3 mg/kg. Further details: dose 3 mg/kg. The note with it: in vivo. In kind it is ADME, organism-based. In a few lines: as §5
For data set [20], the target named is T5, Peroxisome proliferator-activated receptor delta (Homo sapiens, UniProt Q03181).
T5 sequence (Q03181 whole entry): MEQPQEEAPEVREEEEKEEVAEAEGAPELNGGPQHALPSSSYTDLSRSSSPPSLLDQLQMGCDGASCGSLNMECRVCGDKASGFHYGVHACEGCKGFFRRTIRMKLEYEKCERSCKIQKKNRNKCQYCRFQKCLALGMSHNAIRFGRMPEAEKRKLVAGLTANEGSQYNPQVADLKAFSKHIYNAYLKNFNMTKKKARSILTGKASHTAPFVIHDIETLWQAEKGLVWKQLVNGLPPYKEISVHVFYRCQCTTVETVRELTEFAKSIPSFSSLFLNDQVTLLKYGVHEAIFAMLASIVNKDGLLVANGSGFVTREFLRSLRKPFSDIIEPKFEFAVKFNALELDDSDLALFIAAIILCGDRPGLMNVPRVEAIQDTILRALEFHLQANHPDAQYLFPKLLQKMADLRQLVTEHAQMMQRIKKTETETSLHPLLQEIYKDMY
Kind of data set: Agonist activity at PPARdelta expressed in HEK293 cells by measuring Gal4 luciferase reporter activity. The class given is functional, cell-based.

Data set [21] has as its target T6, Peroxisome proliferator-activated receptor alpha (Homo sapiens, UniProt Q07869).
T6 sequence (Q07869 whole entry): T1 sequence (whole entry)
Put plainly: Agonist activity at PPARalpha expressed in HEK293 cells by measuring Gal4 luciferase reporter activity. In kind it is functional, cell-based. In a few lines: as §1

The species entered for data set [22] is Homo sapiens. Kind of data set: Selectivity for PPARdelta over PPARalpha.

Each structure is given as a SMILES string. Several values for one entry are separate records, joined by “and”; a condition that tells them apart may be missing. Equal values may be shown once. Activity calls are given as the source filed them. The calls are words filed in the database; no cut-off is given here. Bounds are passed on as bounds.

The text below walks through data of ChEMBL document CHEMBL1148700, “Synthesis and identification of [1,2,4]thiadiazole derivatives as a new series of potent and orally active dual agonists of peroxisome proliferator-activated receptors alpha and delta” (J Med Chem, 2007).

Sequence of Retinoic acid receptor (Homo sapiens) (P10276 whole entry, looked up): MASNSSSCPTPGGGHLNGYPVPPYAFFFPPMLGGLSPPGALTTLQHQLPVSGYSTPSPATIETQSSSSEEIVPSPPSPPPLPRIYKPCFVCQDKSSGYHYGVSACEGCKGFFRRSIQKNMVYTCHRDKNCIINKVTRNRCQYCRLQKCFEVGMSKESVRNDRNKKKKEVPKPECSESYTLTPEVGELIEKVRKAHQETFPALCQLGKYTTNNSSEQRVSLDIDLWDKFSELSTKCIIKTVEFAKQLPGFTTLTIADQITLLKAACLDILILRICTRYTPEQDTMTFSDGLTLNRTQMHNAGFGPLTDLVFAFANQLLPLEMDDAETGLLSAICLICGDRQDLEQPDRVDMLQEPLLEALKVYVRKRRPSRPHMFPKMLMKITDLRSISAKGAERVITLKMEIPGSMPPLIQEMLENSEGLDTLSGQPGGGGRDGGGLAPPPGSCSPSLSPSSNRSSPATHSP
Sequence of Retinoic acid receptor (Homo sapiens) (P10826 whole entry, looked up): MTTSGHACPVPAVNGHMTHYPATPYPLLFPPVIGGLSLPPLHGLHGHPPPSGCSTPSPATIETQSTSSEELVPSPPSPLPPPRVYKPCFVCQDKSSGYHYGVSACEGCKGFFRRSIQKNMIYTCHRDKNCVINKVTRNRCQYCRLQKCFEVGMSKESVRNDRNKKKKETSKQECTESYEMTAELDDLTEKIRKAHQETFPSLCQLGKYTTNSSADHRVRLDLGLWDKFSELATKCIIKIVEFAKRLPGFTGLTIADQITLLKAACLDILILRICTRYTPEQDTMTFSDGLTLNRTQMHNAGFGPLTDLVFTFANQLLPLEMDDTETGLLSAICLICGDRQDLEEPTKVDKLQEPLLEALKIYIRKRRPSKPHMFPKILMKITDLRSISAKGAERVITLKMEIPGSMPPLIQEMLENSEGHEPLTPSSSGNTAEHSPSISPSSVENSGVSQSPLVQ
Sequence of Retinoic acid receptor (Homo sapiens) (P13631 whole entry, looked up): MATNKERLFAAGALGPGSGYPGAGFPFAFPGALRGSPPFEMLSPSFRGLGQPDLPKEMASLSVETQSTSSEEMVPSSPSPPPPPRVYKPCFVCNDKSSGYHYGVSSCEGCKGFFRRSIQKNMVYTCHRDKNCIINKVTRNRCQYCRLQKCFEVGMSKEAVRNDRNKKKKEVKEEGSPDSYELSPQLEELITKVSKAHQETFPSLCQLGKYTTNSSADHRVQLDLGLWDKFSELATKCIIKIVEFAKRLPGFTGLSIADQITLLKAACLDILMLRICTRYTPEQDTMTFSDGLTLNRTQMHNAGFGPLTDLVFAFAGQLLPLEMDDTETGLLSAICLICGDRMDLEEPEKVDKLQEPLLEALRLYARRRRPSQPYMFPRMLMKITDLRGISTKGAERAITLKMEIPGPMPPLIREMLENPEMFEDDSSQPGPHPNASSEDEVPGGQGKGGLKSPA
Sequence of Retinoid X receptor (Homo sapiens) (P19793 whole entry, looked up): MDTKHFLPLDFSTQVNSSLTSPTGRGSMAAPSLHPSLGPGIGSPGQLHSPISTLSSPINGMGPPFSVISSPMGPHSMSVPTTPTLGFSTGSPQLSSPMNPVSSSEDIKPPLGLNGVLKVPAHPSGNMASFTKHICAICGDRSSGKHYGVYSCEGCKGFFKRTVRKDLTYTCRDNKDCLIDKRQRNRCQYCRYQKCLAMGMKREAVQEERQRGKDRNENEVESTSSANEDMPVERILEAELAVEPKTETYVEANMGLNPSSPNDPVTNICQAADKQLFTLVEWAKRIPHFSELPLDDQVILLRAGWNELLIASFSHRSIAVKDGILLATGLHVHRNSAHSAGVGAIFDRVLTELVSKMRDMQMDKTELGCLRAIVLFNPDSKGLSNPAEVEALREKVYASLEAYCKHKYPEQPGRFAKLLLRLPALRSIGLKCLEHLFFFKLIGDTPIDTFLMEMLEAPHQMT
Sequence of Retinoid X receptor (Homo sapiens) (P28702 whole entry, looked up): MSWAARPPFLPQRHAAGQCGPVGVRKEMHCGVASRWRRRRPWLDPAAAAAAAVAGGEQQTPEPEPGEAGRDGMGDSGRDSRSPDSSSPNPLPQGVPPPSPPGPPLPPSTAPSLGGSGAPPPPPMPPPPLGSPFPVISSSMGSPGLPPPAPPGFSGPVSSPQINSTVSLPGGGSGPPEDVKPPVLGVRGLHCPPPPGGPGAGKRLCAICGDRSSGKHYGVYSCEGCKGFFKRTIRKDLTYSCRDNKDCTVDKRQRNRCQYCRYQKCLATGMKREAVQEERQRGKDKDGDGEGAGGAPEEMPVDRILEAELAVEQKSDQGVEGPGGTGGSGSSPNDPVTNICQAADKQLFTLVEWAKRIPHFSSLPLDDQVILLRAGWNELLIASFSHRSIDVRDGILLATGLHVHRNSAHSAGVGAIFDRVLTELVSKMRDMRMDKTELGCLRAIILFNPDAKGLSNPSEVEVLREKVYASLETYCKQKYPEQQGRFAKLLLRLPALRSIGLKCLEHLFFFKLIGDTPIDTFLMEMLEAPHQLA
Sequence of Retinoid X receptor (Homo sapiens) (P48443 whole entry, looked up): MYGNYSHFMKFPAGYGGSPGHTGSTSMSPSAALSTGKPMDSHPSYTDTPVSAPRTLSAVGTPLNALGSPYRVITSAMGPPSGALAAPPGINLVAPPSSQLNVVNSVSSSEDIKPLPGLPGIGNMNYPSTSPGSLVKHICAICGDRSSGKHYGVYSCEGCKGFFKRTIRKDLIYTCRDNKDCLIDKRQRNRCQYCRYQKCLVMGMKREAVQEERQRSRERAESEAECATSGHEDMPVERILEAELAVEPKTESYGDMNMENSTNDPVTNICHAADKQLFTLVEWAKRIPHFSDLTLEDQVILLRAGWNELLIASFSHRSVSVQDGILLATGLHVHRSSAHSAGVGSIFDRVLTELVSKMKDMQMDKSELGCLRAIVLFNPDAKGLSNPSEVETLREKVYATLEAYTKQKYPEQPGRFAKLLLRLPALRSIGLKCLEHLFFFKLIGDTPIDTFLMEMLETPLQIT

`Cc1cc(OCc2nc(-c3ccc(C(F)(F)F)cc3)ns2)ccc1OC(C)(C)C(=O)O` gave an Activity in data set [1] of 71%.
The molecule `Cc1cc(SCc2nc(-c3ccc(OC(F)(F)F)cc3)ns2)ccc1OC1(C(=O)O)CCCC1` gave an Activity in data set [1] of 31%.
Consider `Cc1cc(SCc2nsc(-c3ccc(C(F)(F)F)cc3)n2)ccc1OC(C)(C)C(=O)O`, for which, in data set [1], the Activity amounted to 38%.
In data set [2], `Cc1cc(SCc2nsc(-c3ccc(OC(F)(F)F)cc3)n2)ccc1OC(C)(C)C(=O)O` had an EC50 greater than 3000 nM. This molecule came in with an Activity in data set [1] of 47%.
In the case of `Cc1cc(SCc2nc(-c3ccc(OC(F)(F)F)cc3)ns2)ccc1OC(C)(C)C(=O)O`, the Activity in data set [3] is 85%; in [4] it was 31%; in data set [13], 74%; in data set [14] it was 80% and 98.9 mg/dl; in data set [1] it was 44%. The outcome in data set [5] and in data set [12] was Active. Besides, the result in data set [6], in [8], in data set [16] and in [18] was inactive. Moreover, in [7], the Cmax was determined as 6680 ng/mL. In addition, the figures for the EC50 in [2] and in [15] were greater than 3000 nM and 127 nM, respectively. For the same molecule, in [9], the Tmax worked out at 0.8 h. Further, the bioavailability in data set [10] stood at 96%. In data set [11], the AUC was 22000 ng·h/mL. Besides, the half-life in data set [17] is 5.3 h. Moreover, in [19], the clearance was 2.2 mL/min/kg.
As to `Cc1cc(OCc2nc(-c3ccc(OC(F)(F)F)cc3)ns2)ccc1OC(C)(C)C(=O)O`, the EC50 in [20] was 12 nM. Moreover, the Activity in data set [1] was found to be 80%.
In data set [1], `Cc1cc(SCc2nc(-c3ccc(Cl)cc3)ns2)ccc1OC(C)(C)C(=O)O` came in with an Activity of 38%.
The same measure, in the same setting: under `Cc1cc(SCc2nc(-c3ccc(C(C)(C)C)cc3)ns2)ccc1OC(C)(C)C(=O)O` stands 64%.
As to `Cc1cc(SCc2nc(-c3ccc(C(F)(F)F)cc3)ns2)ccc1OC(C)(C)C(=O)O`, the EC50 in data set [21] amounted to 79 nM; in data set [20], 6 nM. In [1], this molecule displayed an Activity of 51%.
The molecule `Cc1cc(SCc2nc(-c3ccc(C(F)(F)F)cc3)ns2)ccc1OCC(=O)O` gave an EC50 in data set [2] greater than 3000 nM. Further, the Selectivity ratio in data set [22] was determined as 47. For the same molecule, in data set [1], the Activity stood at 42%.
